{"data": "Measurements collected from several papers", "target": "Serine/threonine-protein kinase TAO3 (TAOK3, Homo sapiens, UniProt Q9H2K8)", "Residues used in one study (Q9H2K8 1-898)": "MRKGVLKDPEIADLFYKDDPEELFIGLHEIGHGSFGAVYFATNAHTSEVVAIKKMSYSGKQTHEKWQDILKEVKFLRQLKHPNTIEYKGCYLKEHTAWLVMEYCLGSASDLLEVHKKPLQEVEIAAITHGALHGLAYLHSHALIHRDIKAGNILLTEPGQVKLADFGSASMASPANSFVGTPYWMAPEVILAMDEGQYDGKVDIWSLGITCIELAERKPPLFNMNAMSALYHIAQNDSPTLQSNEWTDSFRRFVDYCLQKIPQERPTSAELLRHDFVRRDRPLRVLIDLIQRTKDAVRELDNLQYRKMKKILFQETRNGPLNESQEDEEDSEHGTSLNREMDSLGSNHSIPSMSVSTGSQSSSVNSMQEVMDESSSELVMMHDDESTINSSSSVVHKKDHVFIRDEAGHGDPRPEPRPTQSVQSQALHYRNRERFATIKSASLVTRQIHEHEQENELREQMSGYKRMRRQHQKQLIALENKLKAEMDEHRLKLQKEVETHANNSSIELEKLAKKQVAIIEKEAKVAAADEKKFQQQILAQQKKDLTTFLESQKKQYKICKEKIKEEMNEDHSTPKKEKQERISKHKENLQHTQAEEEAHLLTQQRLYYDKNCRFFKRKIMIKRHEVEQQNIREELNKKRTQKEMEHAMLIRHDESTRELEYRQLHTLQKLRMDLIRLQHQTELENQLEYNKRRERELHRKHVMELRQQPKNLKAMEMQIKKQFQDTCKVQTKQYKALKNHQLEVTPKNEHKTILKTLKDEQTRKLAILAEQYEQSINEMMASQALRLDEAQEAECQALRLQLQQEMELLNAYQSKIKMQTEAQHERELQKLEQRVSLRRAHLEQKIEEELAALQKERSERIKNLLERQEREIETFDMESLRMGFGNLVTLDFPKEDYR", "note": "Compare with care: the assays were run in different laboratories."}
{"Structure (SMILES)": "CN(C)C(=O)Cn1cc(-c2nc(C3(c4ccc(-c5cnc(N)nc5)cc4)CC3)no2)cn1", "read-out": "cell-free assay", "technique": "competition with immobilised ligand", "tested at": "1 µM", "endpoint": "remaining binding", "result": "67%"}
{"Structure (SMILES)": "CCCS(=O)(=O)Nc1ccc(F)c(C(=O)c2c[nH]c3ncc(-c4ccc(Cl)cc4)cc23)c1F", "read-out": "enzyme activity", "action": "inhibitor", "tested at": "1 µM", "endpoint": "inhibition", "result": "< 10%"}
{"Structure (SMILES)": "COc1cc(-c2cc(-c3ccc(N4CCNCC4)cc3)cnc2C)cc(OC)c1OC", "read-out": "enzyme activity", "action": "inhibitor", "tested at": "0.1 µM", "endpoint": "inhibition", "result": "3%"}
{"Structure (SMILES)": "CC(=O)N1CCC(c2ccc(C(=O)NC3=NCCN3)cc2C(F)(F)F)CC1", "read-out": "cell-free assay", "technique": "competition with immobilised ligand", "tested at": "1 µM", "endpoint": "remaining binding", "result": "87%"}
{"Structure (SMILES)": "CCN(CC)c1ccc(C2=NNC(=O)CC2C)cc1[N+](=O)[O-] (stereo not shown)", "read-out": "enzyme activity", "action": "inhibitor", "tested at": "10 µM", "endpoint": "remaining activity", "result": "95%"}
{"Structure (SMILES)": "COc1cc(Nc2c(C#N)cnc3cc(OCCCN4CCN(C)CC4)c(OC)cc23)c(Cl)cc1Cl", "read-out": "cell-free assay", "tested at": "0.5 µM", "endpoint": "remaining signal", "result": "71.3%"}
{"Structure (SMILES)": "O=C(Nc1cnn(-c2csc(C(=O)NC3COC3)c2)c1)Nc1c(F)cccc1Cl", "read-out": "enzyme activity", "action": "inhibitor", "tested at": "5 µM", "endpoint": "remaining activity", "result": "90.2%"}
{"Structure (SMILES)": "Nc1ncnc2occ(-c3ccc(NC(=O)Nc4cc(C(F)(F)F)ccc4F)cc3)c12", "read-out": "cell-free assay", "action": "inhibitor", "tested at": "20 µM", "endpoint": "remaining signal", "result": "0.05%"}
{"Structure (SMILES)": "COc1ccc2c(c1)O[C@@H](c1ccc(OC)c(OC)c1)C[C@H]2NC(=O)C1(c2ccc3c(c2)OC(F)(F)O3)CC1", "read-out": "cell-free assay", "technique": "competition with immobilised ligand", "tested at": "1 µM", "endpoint": "remaining binding", "result": "91%"}
{"Structure (SMILES)": "Clc1ccc(Nc2nnc(Cc3ccncc3)c3ccccc23)cc1", "read-out": "cell-free assay", "tested at": "0.5 µM", "endpoint": "remaining signal", "result": "99.9%"}
{"Structure (SMILES)": "Cc1ccc(NC(=O)c2ccc(C)c(C(F)(F)F)c2)cc1C#Cc1nn(C2CCC(O)CC2)c2ncnc(N)c12 (stereo not shown)", "read-out": "cell-free assay", "tested at": "10 µM", "endpoint": "remaining signal", "result": "2%"}
{"Structure (SMILES)": "O=[N+]([O-])c1cccc2[nH]c(CNc3nc(N4CCOCC4)nc4c3ncn4-c3ccsc3)nc12", "read-out": "binding", "technique": "competition with immobilised ligand", "tested at": "10 µM", "endpoint": "binding vs control", "result": "85%"}
{"Structure (SMILES)": "CCOCCn1cc(C(=O)Nc2ccc(-n3nc(-c4cccnc4)cc3C(F)(F)F)cn2)ccc1=O", "read-out": "cell-free assay", "technique": "competition with immobilised ligand", "tested at": "1 µM", "endpoint": "remaining binding", "result": "66%"}
{"Structure (SMILES)": "Cc1ccc(Nc2nccc(N(C)c3ccc4c(C)n(C)nc4c3)n2)cc1S(N)(=O)=O", "read-out": "enzyme activity", "action": "inhibitor", "tested at": "10 µM", "endpoint": "inhibition", "result": "96%"}
{"Structure (SMILES)": "CS(=O)(=O)CCNCc1ccc(-c2ccc3ncnc(Nc4ccc(OCc5cccc(F)c5)c(Cl)c4)c3c2)o1", "read-out": "cell-free assay", "tested at": "0.5 µM", "endpoint": "remaining signal", "result": "101%"}
{"Structure (SMILES)": "CC(C)(C)c1nc(-c2cccc(NS(=O)(=O)c3c(F)cccc3F)c2F)c(-c2ccnc(N)n2)s1", "read-out": "enzyme activity", "action": "inhibitor", "technique": "radiometric", "tested at": "1 µM", "endpoint": "remaining activity", "result": "91%"}
{"Structure (SMILES)": "CCOc1cc(-c2nncn2C)ccc1Nc1ncc2cc(C)nc(NCC(C)(C)C)c2n1", "read-out": "cell-free assay", "technique": "TR-FRET", "tested at": "1 µM", "endpoint": "inhibition", "result": "≤ 15%"}
{"Structure (SMILES)": "O=C(O)[C@@H]1[C@@H](Cn2nnc3ccccc3c2=O)CC[C@H]1C(=O)c1ccc(OCCC2CCOCC2)cc1", "read-out": "cell-free assay", "technique": "competition with immobilised ligand", "tested at": "1 µM", "endpoint": "remaining binding", "result": "100%"}
{"Structure (SMILES)": "C#Cc1cccc(Nc2ncnc3cc(OCCOC)c(OCCOC)cc23)c1", "read-out": "cell-free assay", "tested at": "0.5 µM", "endpoint": "remaining signal", "result": "106%"}
{"Structure (SMILES)": "CC1=C(C#N)C(c2ccc3c(c2)c(NC(=O)c2ccccc2C)nn3C)C(C#N)=C(C)N1", "read-out": "cell-free assay", "technique": "competition with immobilised ligand", "tested at": "1 µM", "endpoint": "remaining binding", "result": "80%"}
{"Structure (SMILES)": "N#CCCc1ccc2c(c1)-c1[nH]c3ccc([N+](=O)[O-])cc3c1CC(=O)N2", "read-out": "cell-free assay", "tested at": "0.5 µM", "endpoint": "remaining signal", "result": "66%"}
{"Structure (SMILES)": "Cc1cnc(NC2CCOCC2)nc1-n1cnc(C(=O)NC(CN)c2cc(F)cc(Cl)c2)c1 (stereo not shown)", "read-out": "enzyme activity", "action": "inhibitor", "technique": "radiometric", "tested at": "1 µM", "endpoint": "remaining activity", "result": "89%"}
